Key:
5-HT1A = target: T1, 5-HT1A (Homo sapiens, UniProt P08908); experiment: 5-HT1A-mediated Gi1 activation, BRET; assay type: cell-based; details: for EC50: read-out: Gi BRET EC50, 5-HT1A-mediated Gi1 activation, HEK293-T cells; for maximum drug effect (Emax): 5-HT1A-mediated activation of Gi1, BRET; for selectivity for 5-HT1A > 5-HT2A: Gi BRET at 5-HT1A versus Gq BRET at 5-HT2A; for 5-HT1A efficacy (in words): Gi BRET, compared with serotonin
T1 sequence (P08908 1-422): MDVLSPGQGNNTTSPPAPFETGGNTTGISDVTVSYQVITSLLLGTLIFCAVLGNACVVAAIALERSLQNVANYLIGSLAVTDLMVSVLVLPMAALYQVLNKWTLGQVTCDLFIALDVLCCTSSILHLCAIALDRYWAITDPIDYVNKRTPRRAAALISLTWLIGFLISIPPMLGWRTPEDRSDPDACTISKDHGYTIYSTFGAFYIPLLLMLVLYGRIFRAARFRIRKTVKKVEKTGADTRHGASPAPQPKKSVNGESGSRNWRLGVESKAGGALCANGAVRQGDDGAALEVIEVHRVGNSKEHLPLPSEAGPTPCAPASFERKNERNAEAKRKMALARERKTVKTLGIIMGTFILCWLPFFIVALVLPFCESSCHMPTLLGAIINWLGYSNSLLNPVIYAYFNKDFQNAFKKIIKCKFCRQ

5-HT2A = 5-HT2A (Homo sapiens, UniProt P28223); experiment: 5-HT2A-mediated Gq activation, BRET; assay type: cell-based; details: for decrease in 5-HT2A potency: relative to 5-MeO-DMT
5-HT2A, sequence (P28223 whole entry): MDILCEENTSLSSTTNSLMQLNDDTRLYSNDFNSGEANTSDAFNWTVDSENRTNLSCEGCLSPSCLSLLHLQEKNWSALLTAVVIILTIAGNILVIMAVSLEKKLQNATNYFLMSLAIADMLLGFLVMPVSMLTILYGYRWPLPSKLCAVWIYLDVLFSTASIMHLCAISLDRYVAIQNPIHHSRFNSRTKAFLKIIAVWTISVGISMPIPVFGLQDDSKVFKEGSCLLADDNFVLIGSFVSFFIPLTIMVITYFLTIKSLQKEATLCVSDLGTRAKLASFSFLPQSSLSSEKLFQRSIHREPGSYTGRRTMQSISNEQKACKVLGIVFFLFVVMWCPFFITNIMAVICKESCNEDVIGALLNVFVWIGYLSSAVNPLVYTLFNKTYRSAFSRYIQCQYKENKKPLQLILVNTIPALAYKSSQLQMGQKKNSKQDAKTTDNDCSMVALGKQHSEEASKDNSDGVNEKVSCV

[1] = Pharmacokinetics in plasma and brain after s.c. administration; assay type: in vivo, C57BL/6 male mice; details: mice; for AUClast / Cmax: 1 mg/kg SC
Summary of the method: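 Male C57BL/6 mice (27; 3 per time point) received a subcutaneous solution formulation. Retro-orbital blood (~60 μl) was taken under light isoflurane at 0.083–12 h. Plasma and brain levels were measured by LC–MS/MS with non-compartmental analysis: Cmax and Tmax as observed, AUClast by linear trapezoidal rule, Kp calculated. For plasma protein binding, compound was spiked at 5 μM final into mouse plasma and dialysed 4 h at 37 °C.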

[2] = system: head-twitch response (measure of 5-HT2A activation); experiment: Head-twitch response; assay type: in vivo, C57BL/6J mice; details: mice
[3] = system: all other G protein-coupled 5-HT receptors; experiment: Off-target activity at 5-HT receptors; assay type: cell-based, human; details: compared with activity at 5-HT1A
[4] = Human plasma protein binding; assay type: in vitro ADME; details: for % Compound remaining at 4 h: 37 °C
[5] = system: chronic social defeat stress mice; experiment: Sucrose preference test after chronic social defeat stress; assay type: in vivo, C57BL/6J mice
Summary of the method: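 Chronic social defeat was 10 days of 10-min bouts by CD-1 aggressors in male C57BL/6J mice. On day 10, stressed mice were housed singly and habituated to two water bottles, then given a two-bottle choice between water and 1% sucrose. Data were pooled from two independent experiments.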

[6] = Mouse plasma protein binding; assay type: in vitro ADME; details: for % Compound remaining at 4 h: 37 °C; for fraction unbound at 4 h, 5 µM: mouse, mouse plasma
[7] = system: locomotor activity (measure of 5-HT1A activation); experiment: Open-field locomotion assay; assay type: in vivo, C57BL/6J mice; details: mice, s.c.
Summary of the method: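 Male C57BL/6J mice aged 10–15 weeks were habituated for 30 min, then pretreated with vehicle or WAY-100635 (1 or 2 mg kg⁻¹ s.c.). Test compound followed 15 min later, s.c. at 0.1–3 or 0.3–10 mg kg⁻¹. Mice were placed immediately in a clear arena lit at about 330 lux. Observers were blinded; total locomotion was recorded automatically over 30 min, n = 7–8 per group.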

[8] = Mouse brain tissue binding; assay type: in vitro ADME; details: for % Compound remaining at 4 h: 37 °C; for fraction unbound at 4 h, 5 µM: mouse, mouse brain tissue
[9] = target: serotonin transporter (SERT) (Homo sapiens, UniProt P31645); experiment: Serotonin transporter uptake inhibition; assay type: cell-based
serotonin transporter (SERT), sequence (P31645 whole entry, species assumed): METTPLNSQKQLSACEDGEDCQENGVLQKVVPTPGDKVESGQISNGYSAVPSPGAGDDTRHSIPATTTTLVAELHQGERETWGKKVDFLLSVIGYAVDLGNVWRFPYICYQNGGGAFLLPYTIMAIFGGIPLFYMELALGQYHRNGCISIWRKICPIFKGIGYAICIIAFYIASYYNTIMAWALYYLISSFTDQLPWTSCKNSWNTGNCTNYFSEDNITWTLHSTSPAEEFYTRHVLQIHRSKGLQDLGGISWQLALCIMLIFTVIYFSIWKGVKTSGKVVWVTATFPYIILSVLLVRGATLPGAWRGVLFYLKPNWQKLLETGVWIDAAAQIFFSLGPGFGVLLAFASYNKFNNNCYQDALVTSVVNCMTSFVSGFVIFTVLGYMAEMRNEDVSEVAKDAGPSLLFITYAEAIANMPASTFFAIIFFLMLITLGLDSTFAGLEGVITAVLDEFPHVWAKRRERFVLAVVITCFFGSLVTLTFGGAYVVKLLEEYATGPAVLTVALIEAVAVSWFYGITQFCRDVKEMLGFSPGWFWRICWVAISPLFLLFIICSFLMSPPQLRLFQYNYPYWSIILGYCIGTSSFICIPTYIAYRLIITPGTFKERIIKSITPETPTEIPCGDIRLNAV

[10] = system: chronic social defeat stress mice; experiment: Social interaction; assay type: in vivo, C57BL/6J mice
Summary of the method: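 Male C57BL/6J mice, 8 weeks old, had 10 consecutive days of 10-min defeat by a new CD-1 aggressor each day, then were housed overnight across a partition; controls were pair-housed and handled daily. Drug or vehicle was given 1 h after the last defeat, with SI testing 24 h later. The interaction ratio was interaction-zone time, target vs no-target; corner time and no-target locomotion were also scored. Pooled from three experiments; two-way ANOVA; resilient (>1) vs susceptible (<1) compared by Fisher's exact test.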

[11] = system: other neurotransmitter transporters (OCT1, OCT2, PMAT); experiment: OCT1, OCT2 and PMAT uptake inhibition; assay type: cell-based
5-HT2A(N343A) = 5-HT2A(N343A) (Homo sapiens, UniProt P28223, N343A); experiment: 5-HT2A-Gq BRET at mutant receptor N343A; assay type: cell-based; details: 5-HT2A N343A versus wild type
5-HT2A(N343A), sequence (P28223 whole entry N343A): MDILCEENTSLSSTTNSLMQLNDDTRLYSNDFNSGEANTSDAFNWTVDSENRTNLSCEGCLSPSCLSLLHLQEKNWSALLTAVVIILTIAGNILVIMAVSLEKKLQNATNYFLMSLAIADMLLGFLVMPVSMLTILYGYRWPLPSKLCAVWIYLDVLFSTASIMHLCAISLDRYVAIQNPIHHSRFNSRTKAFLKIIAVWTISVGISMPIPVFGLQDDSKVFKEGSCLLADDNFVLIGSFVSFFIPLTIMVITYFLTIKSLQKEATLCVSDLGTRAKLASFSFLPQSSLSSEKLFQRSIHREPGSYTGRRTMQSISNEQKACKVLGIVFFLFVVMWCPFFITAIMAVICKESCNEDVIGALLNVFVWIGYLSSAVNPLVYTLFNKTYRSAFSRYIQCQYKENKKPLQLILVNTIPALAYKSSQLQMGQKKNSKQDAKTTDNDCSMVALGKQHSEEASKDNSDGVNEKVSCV

5-HT1A(A365N) = experiment: 5-HT1A-Gi BRET at mutant receptor A365N; assay type: cell-based, human; details: 5-HT1A A365N versus wild type
5-HT2A(V366N) = 5-HT2A(V366N) (Homo sapiens, UniProt P28223, V366N); details: 5-HT2A V366N versus wild type
5-HT2A(V366N), sequence (P28223 whole entry V366N): as the sequence (P28223 whole entry N343A) above, with A343N, V366N counted along it

COc1ccc2[nH]cc(CCN3CC=CC3)c2c1F [4-F,5-MeO-3-PyrrolineT]
EC50 (5-HT1A): 0.22 nM

COc1ccc2[nH]cc(CCN(C)C)c2c1F [4-F,5-MeO-DMT]
increase in potency at 5-HT1A (5-HT1A; relative to 5-MeO-DMT): 14 fold | decrease in 5-HT2A potency (5-HT2A): 3 fold

COc1ccc2[nH]cc(CCN3CCCC3)c2c1F [4-F,5-MeO-PyrT, 4-fluoro, 5-methoxypyrrolidinyl-tryptamine]
AUClast ([1]; Brain): 128.34 ng·h/mL | Cmax ([1]; Brain): 143.35 ng/mL | AUClast ([1]; Plasma): 26.40 ng·h/mL | Cmax ([1]; Plasma): 44.02 ng/mL | time within which compound was largely cleared ([1]; 1 mg kg^-1 s.c.): ≤ 2 h | total brain-to-plasma ratio ([1]; 1 mg kg^-1 s.c.): 3.3 | unbound brain-to-plasma ratio ([1]; 1 mg kg^-1 s.c.): 0.91 | time of peak brain penetration ([1]; 1 mg kg^-1 s.c., following drug administration): 30 min | estimated free drug concentration in the brain at Tmax ([1]; s.c. dose of 1 mg kg^-1, at 82.5% brain tissue binding): about 100 nM | HTR (in words) ([2]; doses up to 3 mg kg^-1, in the presence or absence of WAY-100635): did not produce notable HTR | maximum drug effect (Emax) (5-HT1A): 102.8 % of 5-HT | selectivity for 5-HT1A > 5-HT2A (5-HT1A): greater than 800 fold | EC50 (5-HT1A): 0.37 nM | activity at other 5-HT receptors (in words) [3]: substantially reduced activity | % Bound Mean ([4]; Human Plasma): 26.01% | % Recovery ([4]; Human Plasma): 81.8% | % Unbound ([4]; Human Plasma): 73.99% | fu ([4]; Human Plasma): 0.740 | % Compound remaining at 4 h ([4]; Human Plasma): 97.9% | % Bound R1 ([4]; Human Plasma, replicate 1, 4 h at 37 °C): 22.19% | sucrose preference in stressed mice relative to vehicle-treated animals ([5]; 1 mg kg^-1 s.c., 1% sucrose two-bottle choice): significantly increased sucrose preference | % Bound Mean ([6]; Mouse Plasma): 37.36% | % Recovery ([6]; Mouse Plasma): 84.7% | % Unbound ([6]; Mouse Plasma): 62.64% | fu ([6]; Mouse Plasma): 0.626 | % Compound remaining at 4 h ([6]; Mouse Plasma): 105.6% | % Bound R1 ([6]; Mouse Plasma, replicate 1, 4 h at 37 °C): 32.04% | locomotor activity in the open-field test (in words) [7]: dose-dependent locomotor suppression | lowest dose that produced suppression of locomotion [7]: 0.03 mg/kg | % Bound Mean [8]: 82.5% | % Recovery [8]: 88% | % Unbound [8]: 17.5% | brain tissue binding [8]: 82.5% | fu [8]: 0.175 | % Compound remaining at 4 h [8]: 96% | % Bound R1 ([8]; replicate 1, 4 h at 37 °C): 84.3% | activity at the serotonin transporter (in words) [9]: substantially reduced activity | EC50 (5-HT2A; read-out: Gq BRET EC50, 5-HT2A-mediated Gq activation): 300 nM | social avoidance phenotype (decreased interaction ratio) in stress-exposed mice ([10]; 1 mg kg^-1 s.c. 1 h after last defeat, SI test 24 h later): rescued | interaction ratio in control mice, drug versus vehicle ([10]; 1 mg kg^-1 s.c., non-stressed mice): did not show any distinguishable differences in IR | increased time in the corners of the arena in defeated mice ([10]; drug-treated stressed mice): no longer observed | number of resilient mice (SI ratio > 1) ([10]; drug-treated versus vehicle-treated stressed mice): increased the number of resilient mice | activity at other neurotransmitter transporters (in words) [11]: substantially reduced activity

CN(C)CCc1c[nH]c2ccc(O)c(F)c12 [4-F,5-OH-DMT]
decrease in potency by N343A mutation (5-HT2A(N343A)): ~19 fold

COc1ccc2[nH]cc(CCN3CC=CC3)c2c1 [5-MeO-3-PyrrolineT]
EC50 (5-HT1A): 0.3 nM | further increase in potency at 5-HT1A (5-HT1A; relative to 5-MeO-PyrT): around eightfold

CCN(CC)CCc1c[nH]c2ccc(OC)cc12 [5-MeO-DET]
5-HT1A efficacy (in words) (5-HT1A): full efficacy | EC50 (5-HT1A): 37.1 nM

CCN(C)CCc1c[nH]c2ccc(OC)cc12 [5-MeO-MET]
HTR (in words) ([2]; following co-administration of the 5-HT1A-selective antagonist WAY-100635): strong dose-dependent activity | 5-HT1A efficacy (in words) (5-HT1A): full efficacy | EC50 (5-HT1A): 25.9 nM | locomotor activity in the open-field test (in words) [7]: dose-dependent locomotor suppression

COc1ccc2[nH]cc(CCN3CCCCC3)c2c1 [5-MeO-PipT, 5-methoxypiperidinyl-tryptamine]
EC50 (5-HT1A): 88.5 nM | loss of potency at 5-HT1A (5-HT1A; relative to 5-MeO-PyrT): ~42 fold

COc1ccc2[nH]cc(CCN3CCCC3)c2c1 [5-MeO-PyrT, 5-methoxy-N,N-pyrrolidinyl-tryptamine]
selectivity for 5-HT1A > 5-HT2A (5-HT1A): > 38 fold | increase in 5-HT1A > 5-HT2A selectivity (5-HT1A; cyclization of the amine moiety alone, relative to 5-MeO-DMT): approximately 38 fold | EC50 (5-HT1A): 2.1 nM | increase in potency at 5-HT1A (5-HT1A; relative to 5-MeO-DMT): about 12 fold | decrease in 5-HT2A potency (5-HT2A): about 3 fold

CN(C)CCc1c[nH]c2ccc(O)cc12 [5-OH-DMT, bufotenine]
decrease in potency by A365N mutation (5-HT1A(A365N)): about 18 fold

NC(=O)N1c2ccccc2C=Cc2ccccc21 [Carbamazepine, reference compound]
% Compound remaining at 4 h [8]: 96% | fraction unbound at 4 h, 5 µM ([8]; pH 7.4, % Unbound): 0.118 | fraction unbound at 4 h, 5 µM ([8]; pH 7.4, fu): 0.118

CN(C)CCc1c[nH]c2ccccc12 [DMT, N,N-dimethyltryptamine, reference compound]
effect of N343A mutation on potency (in words) (5-HT2A(N343A)): minor effects

CCN(CC)C(=O)[C@@H]1C=C2c3cccc4[nH]cc(c34)C[C@H]2N(C)C1 [LSD, lysergic acid diethylamide]
effect of V366N mutation on signalling efficacy at 5-HT2A (in words) (5-HT2A(V366N)): increase in signalling efficacy

COc1ccccc1N1CCN(CCN(C(=O)C2CCCCC2)c2ccccn2)CC1 [WAY-100635, reference compound]
increase of sucrose preference in stressed mice, treatment alone ([5]; stressed mice): not significant

CC(=O)CC(c1ccccc1)c1c(O)c2ccccc2oc1=O (stereo not shown) [Warfarin, reference compound]
% Compound remaining at 4 h ([4]; Human Plasma): 108.8% | fraction unbound at 4 h, 5 µM ([4]; human, human plasma, pH 7.4, % Bound R2, Human Plasma, replicate 2, 4 h at 37 °C): 0.015 | % Compound remaining at 4 h ([6]; Mouse Plasma): 103.3% | fraction unbound at 4 h, 5 µM ([6]; pH 7.4, % Bound R2, Mouse Plasma, replicate 2, 4 h at 37 °C): 0.067 | fraction unbound at 4 h, 5 µM ([6]; pH 7.4, % Unbound): 0.064 | fraction unbound at 4 h, 5 µM ([6]; pH 7.4, fu): 0.064

O=C1CCc2ccc(OCCCCN3CCN(c4cccc(Cl)c4Cl)CC3)cc2N1 [aripiprazole, reference compound]
maximum drug effect (Emax) (5-HT1A): 77.1 % of 5-HT

O=C1CC2(CCCC2)CC(=O)N1CCCCN1CCN(c2ncccn2)CC1 [buspirone, reference compound]
maximum drug effect (Emax) (5-HT1A): 93.4 % of 5-HT

N#Cc1ccc2[nH]cc(CCCCN3CCN(c4ccc5oc(C(N)=O)cc5c4)CC3)c2c1 [vilazodone, reference compound]
lowest concentration showing activity (5-HT1A; 5-HT1A Gi BRET, suspected slow binding kinetics): 30 pM | maximum drug effect (Emax) (5-HT1A): 97.4 % of 5-HT

— PMC11152992 (Nature, 2024)
